Source: PubChem BioAssay
A selection follows.
Apaf-1 act: activates human Apaf-1 apoptosome; O14727; Apaf-1 apoptosome caspase-3 activation, DEVD-Rh110 fluorescence; hits give low values; activity change, negative = activation, % at 20 µM; hit rate 0.31% among 330,000;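 active = activity change at or below -40% at 20 µM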
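System: Reconstituted apoptosome of Apaf-1, cytochrome c, caspase-9, procaspase-3 | Reagent: dATP, cytochrome c, and (Z-DEVD)2-Rh110 caspase-3 substrate | Times: 30 min compound preincubation and 50 min reaction, both room temperature | Detection: Caspase-3-released Rh110 fluorescence, 540 nm emission, 480 nm excitation | Measure: Caspase-3 activity via Apaf-1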
Rh110 interf act: Rh110 signal interference in Apaf-1 activator counter-screen; shares compounds with Apaf-1 act; Rh110 fluorescence interference, quenched caspase reaction, Ex480/Em540; fluorescence interference (activity change), % at 20 µM, hits read low; 980 tested, under 10 active; AID 504616;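 active = mean activity change at or below -40% when tested at 20 µM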
Apaf-1 act conf2: confirmation of human Apaf-1 activators; shares compounds with Apaf-1 act; reconstituted apoptosome caspase-3 activity, DEVD-Rh110 fluorescence; hits give low values; activity change, negative = activation, % at 20 µM; hit rate 5% among 980; AID 504617;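 active = mean activity change at or below -40%, meaning activation of 40% or more, at 20 µM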
Fluor interf act: counter-screen for Apaf-1 activators: fluorescence interference, dose response; shares compounds with Apaf-1 act; fluorescence interference counterscreen, Apaf-1 activator assay; EC50, µM; 55 tested, under 10 active; call rule not given here
Numbers without * were called inactive; x = not tested or not shown.

SMILES	Apaf-1 act	Rh110 interf act	Apaf-1 act conf2	others
CN1CCN(c2cc3c(c4c2[nH]c2ccccc24)C(=O)CC(C)(C)C3)CC1	50	x	x
COc1ccc(C(=O)N(C)C(C)c2ccon2)cc1OC1CCN(C(C)C)CC1 (stereo not drawn)	-315*	13	14
CCN1CCN(C2=C(NS(=O)(=O)c3ccc(C)cc3)C(=O)c3ccccc3C2=O)CC1	77	x	x
CCN1/C(=C/C=C/c2oc3ccc4ccccc4c3[n+]2CC)Oc2ccc3ccccc3c21	76	x	x
CC1(c2ccc(OC(F)F)cc2)NC(=O)N(CC(=O)Nc2ccc(N3CCCCC3)cc2)C1=O (stereo not drawn)	53	x	x
Cc1cccc(C)c1OCc1cc(C(=O)NCC2CCCCC2)no1	-57*	2	13
Cc1cc(C)c(C2=CC(c3ccccc3)n3ncnc3N2)cc1C (stereo not drawn)	-215*	x	x
CCOC(=O)c1cnc(SCC(=O)N2CCN(C(=O)c3ccco3)CC2)nc1N	-93*	1	10
COC(=O)C1=C(C)N(Cc2ccccc2)C(=NCCc2c[nH]c3ccccc23)N[C@H]1c1ccccc1	69	x	x
CCC12CCCN3CCc4c(n(c5ccccc45)C(O)(C(=O)OC)C1)C32 (stereo not drawn)	41	x	x
COC(=O)CCC(=O)OC1(C)C(=O)C=C2C=C(C3CC3)N(C3CCCC3)C=C2C1=O (stereo not drawn)	67	x	x
O=C(NCCCO)C(=O)NCc1ccncc1	-63*	-80*	10
O=C(O)c1ccc(NC2=C(N3CCOCC3)C(=O)c3ccccc3C2=O)cc1	68	x	x
c1ccc2c(C[C@@H]3CNCCN3CCC34CC5CC(CC(C5)C3)C4)cccc2c1	66	x	x
Cc1cccc(NC(=O)c2cc(NC(=O)C3CCCCC3C(=O)O)ccc2N2CCOCC2)c1 (stereo not drawn)	-127*	3	12
O=C(O)CC1S/C(=N/N=C/c2ccc(-c3ccc(Cl)cc3[N+](=O)[O-])o2)NC1=O (stereo not drawn)	52	x	x
COCCN(Cc1ccccc1)C(=O)C1CCN(S(=O)(=O)c2ccc3c(c2)OCCO3)CC1	49	x	x
Cc1c(CCOC(=O)c2ccc(Cl)cc2Cl)sc[n+]1CC(=O)c1ccc(Br)cc1	71	x	x
COc1ccc(C2=NCN(c3ccc(C)cc3)C(=S)N2)cc1	-555*	9	17
CC(=O)Nc1ccc2nc3ccccc3nc2c1	50	x	x
CCCCCCCCCC[N+](C)(C)CC/C=C1/c2ccccc2Sc2ccc(Cl)cc21	81	x	x
O=C(NCCCn1ccnc1)c1cc(Cl)cc(Cl)c1	-106*	-38	7
Cc1ccc(C(=O)N/N=C/c2ccc(-c3ccc(Br)cc3[N+](=O)[O-])o2)o1	42	x	x
O=C1C(SCCO)=C(SCCO)C(=O)c2ccccc21	97	x	x
Cc1ccc(NC(=S)Nc2cccc3cnccc23)cc1	96	x	x
SMILES	Apaf-1 act	Rh110 interf act	Apaf-1 act conf2	others
COc1ccc2c(c1)c(=O)oc1cc(O)ccc12	-299*	2	10
Cc1occc1C(=O)Nc1ccc2ccccc2c1	-351*	1	15
NC1(C#Cc2ccc3c(=O)c4ccccc4sc3c2)CCCCC1	60	x	x
Nc1c(C(=O)NCC2CCCO2)c2nc3ccccc3nc2n1-c1ccccc1 (stereo not drawn)	60	x	x
O=C(NC1(O)C(=O)c2ccccc2C1=O)c1ccccc1	94	x	x
COC(=O)CCC(=O)OC1(C)C(=O)C2=CN(CCCCO)C(c3ccc(OC)cc3)=CC2=C(Br)C1=O (stereo not drawn)	80	x	x
OCCNC(=S)Nc1ccc2nsnc2c1	97	x	x
Fc1cccc(CCN2CCNC[C@H]2Cc2cccc3ccccc23)c1	43	x	x
C/C(=C\C(=S)Nc1ccccc1)Nc1ccc2ccccc2c1	41	x	x
CC1CCCN(C2=C(NS(=O)(=O)c3ccc(Br)cc3)C(=O)c3ccccc3C2=O)C1 (stereo not drawn)	51	x	x
COc1cccc(NC(=S)Nc2cccc3ccccc23)c1	94	x	x
CC(C)(C)NC[C@H](O)COc1nsnc1N1CCOCC1	-3	x	x
OCc1cn(-c2ccc(Cl)cc2)nn1	-56*	8	12
O=C1N(c2ccccc2)c2ccccc2C1(Cc1ccncc1)Cc1ccncc1	5	x	x
CCc1cc2c(nc1CC)CCN(CC/C(C)=N/OC[C@H]1O[C@H](c3ccccc3)C=C[C@@H]1Oc1ccc(OC)cc1)C2	43	x	x
CC1=NN(c2ccccc2)C(=O)/C1=C\c1cn(CCC#N)nc1-c1ccc(Cl)cc1	80	x	x
Cc1cccc(CC(=O)Nc2ccon2)c1	-278*	6	8
CCOC(=O)C1=C(COCCN)NC(C)=C(C(=O)OC)C1c1ccccc1Cl (stereo not drawn)	40	x	x
Cc1cccc(CCNS(=O)(=O)c2cnc[nH]2)c1	-46*	-4	8
O=C(NCc1ccccc1)c1ccc2nc(-c3ccco3)c(-c3ccco3)nc2c1	65	x	x
Cc1cc(C)nc(NS(=O)(=O)c2ccc(N)cc2)n1	-3	x	x
COc1ccccc1/C=C/C(=O)OCC(=O)NC1CCS(=O)(=O)C1 (stereo not drawn)	-78*	-5	5
Clc1ccc(CSc2nnc3ccccn23)c(Cl)c1	-40*	7	15
CCc1ccc(S(=O)(=O)/N=C2\C=CC(=O)c3ccccc32)cc1	55	x	x
COc1ccc([N+](=O)[O-])cc1NC(=O)CCS(=O)(=O)c1ccc(Br)cc1	-111*	-5	-101*	Fluor interf act=>100
SMILES	Apaf-1 act	Rh110 interf act	Apaf-1 act conf2	others
CCOc1ccc(/C=C2\SC(=S)N(CCCC(=O)NCCCN3CCOCC3)C2=O)cc1	42	x	x
Nc1nc2c(s1)CCc1c-2cnn1-c1ccccc1	93	x	x
CN(Cc1c(F)cccc1Cl)c1nnnn1-c1ccccc1	-64*	8	9
COc1ccc(O)c(C(c2c(C)[nH][nH]c2=O)c2c(C)[nH][nH]c2=O)c1	67	x	x
COc1cc(/C=C2/C(=O)N(c3ccc(C(=O)O)cc3)N=C2C)cc(OC)c1O	78	x	x
Oc1ccc(C=Nc2ccc3ncccc3c2)c(O)c1	95	x	x
NC(=O)c1ccc(N=C2C(=O)Nc3ccc([N+](=O)[O-])cc32)cc1	56	x	x
O=C(CCS(=O)(=O)c1ccc(Br)cc1)NCc1ccco1	-88*	9	-51*	Fluor interf act=>100
